# Data as given in the M2OR odorant receptor database.
# Biological target: T1, UniProt E9PX47
# T1 sequence (whole entry): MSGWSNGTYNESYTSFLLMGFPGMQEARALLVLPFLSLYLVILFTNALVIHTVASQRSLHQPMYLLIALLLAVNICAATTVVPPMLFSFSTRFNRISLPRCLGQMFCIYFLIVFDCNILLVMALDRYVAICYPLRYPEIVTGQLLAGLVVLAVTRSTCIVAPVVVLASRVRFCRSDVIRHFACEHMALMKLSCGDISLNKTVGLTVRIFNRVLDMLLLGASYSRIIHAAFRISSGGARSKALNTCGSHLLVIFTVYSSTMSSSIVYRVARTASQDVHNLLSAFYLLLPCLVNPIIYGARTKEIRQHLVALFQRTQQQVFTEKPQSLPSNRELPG
# Settings: stereoisomer not certain
# How it was run: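 Each receptor–molecule pair is labelled responsive or non-responsive (inactive) according to whether the original authors judged the measured signal statistically different from baseline. The data were taken from the main text and supplementary material of published papers and checked for typos and inconsistencies. Assay methods differed by source, with transient luciferase assays in mammalian cell lines being common.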
# 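Further: active if original authors judged signal statistically different from baseline.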
row,Structure (SMILES),odorant receptor agonist call
1,CCCCCCCCC(=O)O,inactive
2,CCCCCCO,inactive
3,CCCCCCCCCC(=O)[O-].[H+],inactive
